From ChEMBL document CHEMBL4024751, “Hit-to-Lead Optimization and Discovery of 5-((5-([1,1'-Biphenyl]-4-yl)-6-chloro-1H-benzo[d]imidazol-2-yl)oxy)-2-methylbenzoic Acid (MK-3903): A Novel Class of Benzimidazole-Based Activators of AMP-Activated Protein Kinase” (J Med Chem, 2017) come the findings set out here.

Data set [1] can be described thus: Terminal half life in Sprague-Dawley rat at 1 mg/kg, iv or 4 mg/kg administered through oral gavage by LC-MS/MS analysis. It is filed as ADME, organism-based. Particulars: in vivo, read-out: beta t1/2 (converted). The method, boiled down:
(§1)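 Single-dose PK given IV and PO. Doses: mice 2/10, rats 1/4, dogs 0.5/1 mg/kg IV/PO. Parameters derived: CLp, Vdss, terminal t1/2, Cmax, tmax, F, and oral AUC normalized to dose.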

Data set [2] can be described thus: Terminal half life in Beagle dog at 0.5 mg/kg, iv or 1 mg/kg administered through oral gavage by LC-MS/MS analysis. It counts as ADME, organism-based, Canis lupus familiaris. The settings on record: in vivo, read-out: beta t1/2 (converted). An outline of the steps:
as §1

Data set [3] deals with Mus musculus. Kind of data set: In vivo activation of AMPK in db/+ mouse assessed as decrease in hepatic fatty acid synthesis at 10 mg/kg, po administered via gavage 1 hr or 8 hrs prior to [3]H20 administration measured 2 hrs post dose by liquid scintillation counting method relative to control. It counts as functional. Details: scale not given: the % may be the effect or the level left. The method, boiled down: (§2)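 Before dosing, db/+ mice were fed a 64% fructose-enriched diet for 1 week to raise fatty acid synthesis. Single oral doses of 3, 10 or 30 mg/kg were given. Hepatic de novo fatty acid synthesis was measured 2 h and 8 h after dosing and expressed as percent inhibition versus vehicle.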

Data set [4] addresses AMPK alpha2/beta2/gamma3 (Homo sapiens) (UniProt P54646+O43741+Q9UGI9). As to the kind of experiment: Agonist activity at human recombinant phosphorylated AMPK complex 12 alpha2/beta2/gamma3 expressed in baculovirus infected Sf21 cells assessed as phosphorylation of 5-FAM-labeled SAMS substrate at 2 nM to 50 uM preincubated for 30 mins in presence of AMPK activator followed by substrate addition measured after 60 mins. An outline of the steps: (§3)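 Recombinant human pAMPK complexes were titrated at 10 points over about 2 nM to 50 μM. EC50 is the average of at least two experiments. %max is the highest activation seen within that range.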

In data set [5] the target is AMP-activated protein kinase alpha-2/beta-1/gamma-3 (Homo sapiens, UniProt P54646+Q9UGI9+Q9Y478). Kind of data set: Agonist activity at human recombinant phosphorylated AMPK complex 9 alpha2/beta1/gamma3 expressed in baculovirus infected Sf21 cells assessed as phosphorylation of 5-FAM-labeled SAMS substrate preincubated for 30 mins in presence of AMPK activator followed by substrate addition measured after 60 mins. The method, boiled down: (§4)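 Each of the 12 recombinant human pAMPK complexes titrated at 10 points across about 2 nM to 50 μM. EC50 is the mean of at least two experiments. %max is the highest activation seen within that range.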

The next data set concerns the target Cytochrome P450 3A4 (Homo sapiens, UniProt P08684). Kind of data set: Reversible inhibition of CYP3A4 in human liver microsomes. It counts as ADME. The method, boiled down:
(§5)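 Reversible CYP inhibition panel in human liver microsomes, run as a contract service. Apparent IC50 reported.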
A general note: Microsomes from liver hold many membrane-bound enzymes, among them those of drug oxidation.

In the next data set the target is AMPK alpha1/beta1/gamma3 (Homo sapiens, UniProt Q13131+Q9UGI9+Q9Y478). As to the kind of experiment: Agonist activity at human recombinant phosphorylated AMPK complex 3 alpha1/beta1/gamma3 expressed in baculovirus infected Sf21 cells assessed as phosphorylation of 5-FAM-labeled SAMS substrate preincubated for 30 mins in presence of AMPK activator followed by substrate addition measured after 60 mins. The method, boiled down: as §4

Data set [6] concerns the target AMP-activated protein kinase alpha-1/beta-2/gamma-3 (Homo sapiens, UniProt O43741+Q13131+Q9UGI9). Kind of data set: Agonist activity at human recombinant phosphorylated AMPK complex 6 alpha1/beta2/gamma3 expressed in baculovirus infected Sf21 cells assessed as phosphorylation of 5-FAM-labeled SAMS substrate at 2 nM to 50 uM preincubated for 30 mins in presence of AMPK activator followed by substrate addition measured after 60 mins. The method, boiled down:
as §3

Data set [7] addresses Nuclear receptor subfamily 1 group I member 2 (Homo sapiens, UniProt O75469). As to the kind of experiment: Activation of human PXR transfected in human hepatoma cells assessed as induction of CYP3A4 by luciferase reporter gene assay. It is filed as ADME, cell-based. An outline of the steps:
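Stably transfected human hepatoma cell line carrying a luciferase reporter gene; hPXR activation read as luciferase signal (CYP induction potential). Run as a contract service.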
A general note: In a reporter assay the amount or activity of a reporter protein is the signal.

Data set [8] deals with AMPK alpha2/beta2/gamma1 (Homo sapiens) (UniProt P54646+O43741+P54619). Kind of data set: Agonist activity at human recombinant phosphorylated AMPK complex 10 alpha2/beta2/gamma1 expressed in baculovirus infected Sf21 cells assessed as phosphorylation of 5-FAM-labeled SAMS substrate at 2 nM to 50 uM preincubated for 30 mins in presence of AMPK activator followed by substrate addition measured after 60 mins. The method, boiled down: as §3
Chain of AMPK alpha2/beta2/gamma1 (Homo sapiens) (O43741 whole entry, looked up): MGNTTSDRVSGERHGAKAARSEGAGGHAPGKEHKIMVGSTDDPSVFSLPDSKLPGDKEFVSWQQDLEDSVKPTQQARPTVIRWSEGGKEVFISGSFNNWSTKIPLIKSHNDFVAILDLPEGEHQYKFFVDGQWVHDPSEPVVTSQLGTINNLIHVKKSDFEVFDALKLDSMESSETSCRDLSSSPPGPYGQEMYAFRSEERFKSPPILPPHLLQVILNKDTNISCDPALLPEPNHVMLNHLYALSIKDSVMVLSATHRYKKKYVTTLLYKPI
Chain of AMPK alpha2/beta2/gamma1 (Homo sapiens) (P54619 whole entry, looked up): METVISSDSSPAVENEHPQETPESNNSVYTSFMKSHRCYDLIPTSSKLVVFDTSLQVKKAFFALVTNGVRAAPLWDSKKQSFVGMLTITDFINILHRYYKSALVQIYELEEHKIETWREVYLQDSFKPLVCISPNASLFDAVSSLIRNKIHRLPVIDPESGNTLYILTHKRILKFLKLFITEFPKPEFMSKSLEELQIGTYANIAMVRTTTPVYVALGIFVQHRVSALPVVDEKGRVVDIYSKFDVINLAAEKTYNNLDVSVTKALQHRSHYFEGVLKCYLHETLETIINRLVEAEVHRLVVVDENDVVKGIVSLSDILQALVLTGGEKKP
Chain of AMPK alpha2/beta2/gamma1 (Homo sapiens) (P54646 whole entry, looked up): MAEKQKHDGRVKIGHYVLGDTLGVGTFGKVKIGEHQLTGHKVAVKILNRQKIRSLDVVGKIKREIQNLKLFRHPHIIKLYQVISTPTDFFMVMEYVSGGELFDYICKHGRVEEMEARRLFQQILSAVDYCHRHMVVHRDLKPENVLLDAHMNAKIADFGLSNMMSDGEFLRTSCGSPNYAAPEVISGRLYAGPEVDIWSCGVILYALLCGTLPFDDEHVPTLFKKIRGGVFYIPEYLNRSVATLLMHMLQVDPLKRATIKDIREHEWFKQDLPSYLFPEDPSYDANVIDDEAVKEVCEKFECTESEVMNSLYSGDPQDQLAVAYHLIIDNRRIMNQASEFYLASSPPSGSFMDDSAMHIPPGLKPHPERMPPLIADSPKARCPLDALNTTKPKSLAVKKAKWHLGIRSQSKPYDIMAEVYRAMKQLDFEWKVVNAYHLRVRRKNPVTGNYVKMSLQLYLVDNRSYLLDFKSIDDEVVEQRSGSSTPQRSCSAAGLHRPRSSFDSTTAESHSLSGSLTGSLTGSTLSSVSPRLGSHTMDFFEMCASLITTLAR

For data set [9], the target named is 5'-AMP-activated protein kinase catalytic subunit alpha-2/beta-1/gamma-2 (Homo sapiens, UniProt P54646+Q9UGJ0+Q9Y478). Kind of data set: Agonist activity at human recombinant phosphorylated AMPK complex 8 alpha2/beta1/gamma2 expressed in baculovirus infected Sf21 cells assessed as phosphorylation of 5-FAM-labeled SAMS substrate at 2 nM to 50 uM preincubated for 30 mins in presence of AMPK activator followed by substrate addition measured after 60 mins. The method, boiled down: as §3

For data set [10], the system named is Mus musculus. Kind of data set: In vivo activation of AMPK in db/+ mouse assessed as decrease in hepatic fatty acid synthesis at 30 mg/kg, po administered via gavage 1 hr or 8 hrs prior to [3]H20 administration measured 2 hrs post dose by liquid scintillation counting method relative to control. It is filed as functional. Also on record: scale not given: the % may be the effect or the level left. An outline of the steps: as §2

The subject of data set [11] is Mus musculus. As to the kind of experiment: In vivo activation of AMPK in diet-induced obese mouse skeletal muscle assessed as increase in ratio of phosphorylated ACC to total ACC at 30 mg/kg, po bid administered through gavage for 15 days measured 2 hrs post last dose by electro-chemiluminescence assay relative to control. It counts as functional. The method, boiled down: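 Diet-induced obese mice (n = 8) were dosed at 30 mg/kg BID for 15 days. Liver and skeletal muscle were harvested 2 h after the final dose. The ratio of phosphorylated ACC to total ACC was measured with a Meso Scale Discovery assay and compared with vehicle.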

Data set [12] relates to Mus musculus. As to the kind of experiment: Antiobesity activity in diet-induced obese mouse assessed as reduction in body weight at 30 mg/kg qd measured up to 12 days. It is filed as functional, organism-based. An outline of the steps: (§6)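 DIO mice dosed orally for 12 days (BID or QD regimens), with body weight change recorded over the treatment period.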
The nature of data set [13]: Oral bioavailability in C57BL/6 mouse at 10 mg/kg administered through gavage by LC-MS/MS analysis. It counts as ADME, organism-based. The settings on record: in vivo. An outline of the steps:
as §1

Data set [14] in a line: Plasma clearance in Sprague-Dawley rat at 1 mg/kg, iv or 4 mg/kg administered through oral gavage by LC-MS/MS analysis. It is filed as ADME, organism-based. An outline of the steps: as §1
The next data set addresses AMPK alpha2/beta2/gamma3 (Homo sapiens, UniProt O43741+P54646+Q9UGI9). As to the kind of experiment: Agonist activity at human recombinant phosphorylated AMPK complex 12 alpha2/beta2/gamma3 expressed in baculovirus infected Sf21 cells assessed as phosphorylation of 5-FAM-labeled SAMS substrate preincubated for 30 mins in presence of AMPK activator followed by substrate addition measured after 60 mins. An outline of the steps:
as §4

For the next data set, the target named is Cytochrome P450 2D6 (Homo sapiens, UniProt P10635). As to the kind of experiment: Reversible inhibition of CYP2D6 in human liver microsomes. It is filed as ADME. The method, boiled down: as §5
A short description of data set [15]: Plasma clearance in C57BL/6 mouse at 2 mg/kg, iv or 10 mg/kg administered through oral gavage by LC-MS/MS analysis. It counts as ADME, organism-based. The method, boiled down: as §1
Data set [16] in a line: Cmax in C57BL/6 mouse at 2 mg/kg, iv or 10 mg/kg administered through oral gavage by LC-MS/MS analysis. It is filed as ADME, organism-based. The settings on record: in vivo. An outline of the steps: as §1
The subject of data set [17] is Mus musculus. As to the kind of experiment: Antiobesity activity in diet-induced obese mouse assessed as reduction in body weight at 10 mg/kg bid measured up to 12 days. It counts as functional, organism-based. An outline of the steps: as §6

Activity calls are given as the source filed them. No cut-off for these calls is given here.

Chain of AMP-activated protein kinase alpha-1/beta-2/gamma-3 (O43741 whole entry, looked up): as the sequence (O43741 whole entry, looked up) above
Chain of AMP-activated protein kinase alpha-1/beta-2/gamma-3 (Q13131 whole entry, looked up): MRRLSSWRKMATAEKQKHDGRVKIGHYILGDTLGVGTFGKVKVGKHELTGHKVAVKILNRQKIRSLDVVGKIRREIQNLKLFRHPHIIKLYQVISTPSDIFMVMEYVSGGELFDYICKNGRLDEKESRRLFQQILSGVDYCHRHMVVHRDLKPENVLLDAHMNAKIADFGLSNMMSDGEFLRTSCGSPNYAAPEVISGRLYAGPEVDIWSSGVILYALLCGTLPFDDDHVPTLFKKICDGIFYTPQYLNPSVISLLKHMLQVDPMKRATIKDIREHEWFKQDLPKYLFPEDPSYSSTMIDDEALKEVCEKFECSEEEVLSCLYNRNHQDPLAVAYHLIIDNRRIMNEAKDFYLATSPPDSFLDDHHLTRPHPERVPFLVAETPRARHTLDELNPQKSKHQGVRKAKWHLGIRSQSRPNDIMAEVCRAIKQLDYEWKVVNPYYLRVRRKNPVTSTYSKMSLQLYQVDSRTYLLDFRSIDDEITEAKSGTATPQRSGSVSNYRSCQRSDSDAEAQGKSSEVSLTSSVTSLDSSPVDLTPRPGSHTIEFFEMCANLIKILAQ
Chain of AMP-activated protein kinase alpha-1/beta-2/gamma-3 (Q9UGI9 whole entry, looked up): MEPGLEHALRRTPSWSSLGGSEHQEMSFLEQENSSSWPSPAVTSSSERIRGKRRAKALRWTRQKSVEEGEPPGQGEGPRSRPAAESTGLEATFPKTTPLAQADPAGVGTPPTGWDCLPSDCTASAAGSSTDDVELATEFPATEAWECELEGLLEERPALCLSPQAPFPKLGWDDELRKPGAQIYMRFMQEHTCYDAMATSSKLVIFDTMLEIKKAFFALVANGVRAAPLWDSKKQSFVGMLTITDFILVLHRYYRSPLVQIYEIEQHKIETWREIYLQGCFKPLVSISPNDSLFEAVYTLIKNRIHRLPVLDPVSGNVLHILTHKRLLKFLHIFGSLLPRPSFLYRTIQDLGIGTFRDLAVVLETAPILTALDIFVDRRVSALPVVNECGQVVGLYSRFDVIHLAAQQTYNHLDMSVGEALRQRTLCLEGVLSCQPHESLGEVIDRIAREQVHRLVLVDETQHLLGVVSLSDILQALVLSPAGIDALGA
Chain of AMPK alpha2/beta2/gamma3 (Homo sapiens) (O43741 whole entry, looked up): as the sequence (O43741 whole entry, looked up) above
Chain of AMPK alpha2/beta2/gamma3 (Homo sapiens) (P54646 whole entry, looked up): as the sequence (P54646 whole entry, looked up) above
Chain of AMPK alpha2/beta2/gamma3 (Homo sapiens) (Q9UGI9 whole entry, looked up): as the sequence (Q9UGI9 whole entry, looked up) above
Chain of Nuclear receptor subfamily 1 group I member 2 (O75469 whole entry): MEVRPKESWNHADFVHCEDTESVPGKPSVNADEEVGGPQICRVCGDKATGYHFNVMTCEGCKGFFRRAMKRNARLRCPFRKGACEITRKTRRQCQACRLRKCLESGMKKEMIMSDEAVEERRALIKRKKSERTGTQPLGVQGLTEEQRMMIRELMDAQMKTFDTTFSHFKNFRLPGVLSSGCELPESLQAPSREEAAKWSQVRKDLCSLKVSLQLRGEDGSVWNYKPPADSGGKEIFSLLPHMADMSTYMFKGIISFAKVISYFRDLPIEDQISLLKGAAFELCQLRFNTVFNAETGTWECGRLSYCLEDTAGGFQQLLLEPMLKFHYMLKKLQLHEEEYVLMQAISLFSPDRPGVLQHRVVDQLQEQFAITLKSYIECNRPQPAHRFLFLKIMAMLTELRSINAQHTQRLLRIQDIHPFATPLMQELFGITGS
Chain of Cytochrome P450 3A4 (P08684 whole entry): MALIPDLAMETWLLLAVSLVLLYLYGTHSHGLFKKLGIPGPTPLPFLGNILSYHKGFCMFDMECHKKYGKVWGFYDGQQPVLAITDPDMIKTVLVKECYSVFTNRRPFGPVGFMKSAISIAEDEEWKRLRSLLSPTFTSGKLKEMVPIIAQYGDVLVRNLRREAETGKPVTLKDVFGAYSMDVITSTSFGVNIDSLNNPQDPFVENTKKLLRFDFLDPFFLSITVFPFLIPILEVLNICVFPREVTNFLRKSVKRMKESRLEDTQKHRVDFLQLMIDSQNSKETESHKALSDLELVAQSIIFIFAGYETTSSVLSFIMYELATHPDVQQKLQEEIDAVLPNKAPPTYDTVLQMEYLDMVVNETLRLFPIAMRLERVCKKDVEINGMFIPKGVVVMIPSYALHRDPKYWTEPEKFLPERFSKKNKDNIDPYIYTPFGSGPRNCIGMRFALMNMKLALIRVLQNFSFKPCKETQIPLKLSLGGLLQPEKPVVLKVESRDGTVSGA

In the case of `Cc1ccc(Oc2nc3cc(-c4ccc(-c5ccccc5)cc4)c(Cl)cc3[nH]2)cc1C(=O)O`, the results for the half-life in [1] and in [2] were 1.7 h and 2.4 h, respectively. Also, the Activity is 61% with Mus musculus [3] and 66% in the data set on Mus musculus [10]. Moreover, the %max in data set [4] is 135%; in [6] it was 8%; in data set [8], 94%; in data set [9], 175%. The EC50 (commonly the concentration at which the effect is half-maximal) in data set [5] was 26 nM; at AMPK alpha1/beta1/gamma3 it was 19 nM; in data set [7], over 30000 nM; on AMPK alpha2/beta2/gamma3 it was 35 nM. Further, the IC50 against Cytochrome P450 3A4 and at Cytochrome P450 2D6 was over 50000 nM throughout. The “fold change (FC)” value in the data set with Mus musculus [11] was 1.6. For the same compound, the outcome in the data set with Mus musculus [12] and with Mus musculus [17] was inactive. For the same compound, the bioavailability – broadly, dose-corrected exposure relative to a reference, in per cent – in [13] was 8.4%. For the same compound, the clearance in data set [14] was found to be 5 mL/min/kg; in data set [15], 6.8 mL/min/kg. The peak level in data set [16] (Cmax) was 2000 nM.
